Data reported in ChEMBL document CHEMBL2390925, “Further studies on 2-arylacetamide pyridazin-3(2H)-ones: design, synthesis and evaluation of 4,6-disubstituted analogs as formyl peptide receptors (FPRs) agonists” (Eur J Med Chem, 2013).

Columns and labels:
[1] = target: T1, N-formyl peptide receptor 3 (Homo sapiens, UniProt P25089); experiment: Agonist activity at FPR3 (unknown origin) transfected in human HL60 cells assessed as induction of Ca2+ mobilization; assay type: cell-based, HL-60
T1 sequence (P25089 whole entry): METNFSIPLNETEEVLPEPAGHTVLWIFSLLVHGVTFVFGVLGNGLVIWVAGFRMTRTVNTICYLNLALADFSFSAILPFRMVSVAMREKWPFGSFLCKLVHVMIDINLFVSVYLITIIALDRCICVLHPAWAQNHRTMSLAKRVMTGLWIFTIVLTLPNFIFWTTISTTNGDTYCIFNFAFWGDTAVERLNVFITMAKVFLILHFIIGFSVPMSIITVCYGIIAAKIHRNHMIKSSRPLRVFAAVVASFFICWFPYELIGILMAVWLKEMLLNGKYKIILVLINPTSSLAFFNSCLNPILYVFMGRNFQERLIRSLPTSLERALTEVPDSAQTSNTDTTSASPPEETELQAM

[2] = target: T2, fMet-Leu-Phe receptor (Homo sapiens) (UniProt P21462); experiment: Agonist activity at FPR1 (unknown origin) transfected in human HL60 cells assessed as induction of Ca2+ mobilization relative to fMLF; assay type: functional, cell-based; details: HL-60
T2 sequence (whole entry): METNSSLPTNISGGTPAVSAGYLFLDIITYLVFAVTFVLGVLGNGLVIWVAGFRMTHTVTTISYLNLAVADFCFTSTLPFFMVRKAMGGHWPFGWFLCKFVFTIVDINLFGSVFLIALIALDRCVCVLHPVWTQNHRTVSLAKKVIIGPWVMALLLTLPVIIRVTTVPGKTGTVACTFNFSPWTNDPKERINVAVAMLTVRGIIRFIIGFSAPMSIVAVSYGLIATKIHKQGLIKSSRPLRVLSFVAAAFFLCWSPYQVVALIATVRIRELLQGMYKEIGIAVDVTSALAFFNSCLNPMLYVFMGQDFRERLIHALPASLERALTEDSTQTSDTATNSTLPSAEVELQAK
Procedure, shortened: (§1)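 Same Fluo-4 Ca2+ flux in transfected HL-60 cells. The peak fluorescence change over baseline was normalized to 5 nM fMLF for FPR1 cells and to 5 nM WKYMVm for FPR2 and FPR3 cells, each taken as 100%. Efficacy was read from 5–6 point dose-response curves.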

[3] = target: fMet-Leu-Phe receptor 1/2 (Homo sapiens) (UniProt P21462+P25090); experiment: Agonist activity at FPR1/FPR2 in human neutrophils assessed as induction of Ca2+ mobilization relative to fMLF; assay type: functional
Procedure, shortened: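 Neutrophils from healthy donors were isolated by dextran sedimentation, Histopaque 1077 gradient and hypotonic red cell lysis. […] Peak response was normalized to 5 nM fMLF as 100%. EC50 comes from 5–6 point curves, mean of three experiments with different donors.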

[4] = test system: HL-60; experiment: Effect on Ca2+ mobilization in human wild type HL60 cells; assay type: functional, cell-based
Procedure, shortened: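 Wild-type, non-transfected HL-60 cells, grown without G418, were run in the same Fluo-4 Ca2+ flux assay. Fluorescence was monitored every 5 s for 240 s at room temperature.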

[5] = target: T3, N-formyl peptide receptor 2 (Homo sapiens) (UniProt P25090); experiment: Agonist activity at FPR2 (unknown origin) transfected in human HL60 cells assessed as induction of Ca2+ mobilization relative to WKYMVm; assay type: functional, cell-based; details: HL-60; procedure, shortened: as §1
T3 sequence (whole entry): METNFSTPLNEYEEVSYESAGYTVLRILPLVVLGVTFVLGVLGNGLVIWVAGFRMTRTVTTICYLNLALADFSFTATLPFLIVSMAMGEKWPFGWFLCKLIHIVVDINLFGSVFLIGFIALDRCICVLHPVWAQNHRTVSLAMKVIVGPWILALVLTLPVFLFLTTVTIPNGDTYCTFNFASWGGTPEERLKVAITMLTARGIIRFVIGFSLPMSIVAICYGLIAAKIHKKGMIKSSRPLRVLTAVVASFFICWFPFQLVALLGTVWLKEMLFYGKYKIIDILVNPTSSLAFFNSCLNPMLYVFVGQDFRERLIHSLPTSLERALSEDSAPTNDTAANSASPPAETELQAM

[6] = test system: HL-60; experiment: Cytotoxicity against human wild type HL60 cells at 5 to 20 uM after 60 mins by CellTitre-Glo luminescent assay; assay type: cell-based; details: hl-60, 1 h
Procedure, shortened: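 Wild-type HL-60 cells at 3×10^4 cells/well were exposed to 5, 10 or 20 µM compound for 60 min at 37 °C in 5% CO2. Samples were equilibrated to room temperature for 30 min before the CellTiter-Glo luminescence read. Triplicate samples; the experiment was representative of two.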

[7] = target: T4, fMet-Leu-Phe receptor (Homo sapiens, UniProt P21462); experiment: Agonist activity at FPR1 (unknown origin) transfected in human HL60 cells assessed as induction of Ca2+ mobilization; assay type: functional, cell-based, HL-60
T4 sequence (P21462 whole entry): T2 sequence (whole entry)

[8] = target: T5, fMet-Leu-Phe receptor 1/2 (Homo sapiens, UniProt P21462+P25090); experiment: Agonist activity at FPR1/FPR2 in human neutrophils assessed as induction of Ca2+ mobilization; assay type: functional
T5 sequence (P21462 whole entry): T2 sequence (whole entry)
T5 sequence (P25090 whole entry): T3 sequence (whole entry)

[9] = test system: Neutrophil; experiment: Induction of chemotaxis in human neutrophils assessed as cell migration after 60 mins by CellTitre-Glo luminescent assay; assay type: functional, cell-based; details: 1 h
Procedure, shortened: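 Migration ran 60 min at 37 °C in 5% CO2. Migrated cells were counted by ATP luminescence against a neutrophil standard curve and expressed as % of spontaneous migration. EC50 comes from nonlinear regression of dose-response curves.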

[10] = target: T6, N-formyl peptide receptor 2 (Homo sapiens, UniProt P25090); experiment: Agonist activity at FPR2 (unknown origin) transfected in human HL60 cells assessed as induction of Ca2+ mobilization; assay type: functional, cell-based, HL-60
T6 sequence (P25090 whole entry): T3 sequence (whole entry)

[11] = target: T7, N-formyl peptide receptor 3 (Homo sapiens) (UniProt P25089); experiment: Agonist activity at FPR3 (unknown origin) transfected in human HL60 cells assessed as induction of Ca2+ mobilization relative to WKYMVm; assay type: cell-based; details: HL-60; procedure, shortened: as §1
T7 sequence (whole entry): T1 sequence (P25089 whole entry)

| SMILES | EC50 [1] | Efficacy [2] | Efficacy [3] | EC50 [4] | Efficacy [5] | Activity [6] | EC50 [7] | EC50 [8] | EC50 [9] | EC50 [10] | Efficacy [11] |
| --- | --- | --- | --- | --- | --- | --- | --- | --- | --- | --- | --- |
| COc1cccc(C(=O)c2cc(C)nn(CC(=O)Nc3ccc(Br)cc3)c2=O)c1 | > 50 µM | 140% | 115% | > 50 µM | 110% | Non-toxic | – | – | – | – | – |
| Cc1cc(Cc2ccoc2)c(=O)n(CC(=O)Nc2ccc(Br)cc2)n1 | > 50 µM | 100% | 125% | > 50 µM | 75% | Non-toxic | – | – | – | – | – |
| CCc1cc(Cc2cccc(OC)c2)c(=O)n(CC(=O)Nc2ccc(I)cc2)n1 | > 50 µM | 70% | 90% | > 50 µM | 65% | Non-toxic | – | – | – | – | – |
| Cc1cc(Cc2cccnc2)c(=O)n(CC(=O)Nc2ccc(Br)cc2)n1 | > 50 µM | 85% | 120% | > 50 µM | 90% | Non-toxic | – | – | – | – | – |
| Cc1cc(Cc2ccccc2)c(=O)n(CC(=O)Nc2ccc3c(c2)OCO3)n1 | > 50 µM | 55% | 75% | > 50 µM | – | Non-toxic | 6.9 µM | 6.1 µM | 4.2 µM | > 50 µM | – |
| COc1cccc(C(=O)Nc2cc(C)nn(CC(=O)Nc3ccc(Br)cc3)c2=O)c1 | > 50 µM | 120% | 110% | > 50 µM | 100% | Non-toxic | – | – | – | – | – |
| COc1cccc(Cc2cc(C(C)C)nn(CC(=O)Nc3ccc(Br)cc3)c2=O)c1 | 17.4 µM | 135% | 110% | > 50 µM | 90% | Non-toxic | – | – | – | – | 30% |
| COc1cccc(Cc2cc(-c3ccccc3)nn(CC(=O)Nc3ccc(Br)cc3)c2=O)c1 | > 50 µM | 110% | 115% | > 50 µM | 25% | Non-toxic | – | – | – | – | – |
| Cc1cc(Cc2ccc(C(N)=O)cc2)c(=O)n(CC(=O)Nc2ccc(Br)cc2)n1 | > 50 µM | 40% | – | > 50 µM | 80% | Non-toxic | 29.3 µM | – | – | 27.2 µM | – |
| COc1ccc(Nc2c(C(C)=O)c(C)nn(CC(=O)Nc3ccc(Br)cc3)c2=O)cc1 | > 50 µM | 75% | 110% | > 50 µM | 90% | Non-toxic | 13.5 µM | 3.9 µM | 2.7 µM | 1.7 µM | – |
| Cc1cc(Cc2ccsc2)c(=O)n(CC(=O)Nc2ccc(Br)cc2)n1 | > 50 µM | 100% | 115% | > 50 µM | 65% | Non-toxic | – | – | – | – | – |
| COc1ccc(Nc2cc(C)nn(CC(=O)Nc3ccc(Br)cc3)c2=O)cc1 | > 50 µM | 100% | 105% | > 50 µM | 110% | Non-toxic | – | – | – | – | – |
| COc1cccc(Cc2ccnn(CC(=O)Nc3ccc(Br)cc3)c2=O)c1 | 14.6 µM | 125% | – | > 50 µM | 60% | Non-toxic | – | – | – | – | 25% |
| Cc1cc(Cc2cccc(Cl)c2)c(=O)n(CC(=O)Nc2ccc(I)cc2)n1 | > 50 µM | 55% | 90% | > 50 µM | 35% | Non-toxic | – | – | – | – | – |
| Cc1cc(Cc2ccccc2)c(=O)n(CC(=O)Nc2ccc(Br)cc2)n1 | > 50 µM | 50% | – | > 50 µM | 20% | Non-toxic | 5.5 µM | – | – | 11.6 µM | – |
| Cc1cc(Cc2cccs2)c(=O)n(CC(=O)Nc2ccc(Br)cc2)n1 | 10.2 µM | 140% | 80% | > 50 µM | 60% | Non-toxic | – | – | – | – | 25% |
